Experimental data of several laboratories.
Lines come from different studies, so protocols differ.
EEF2K: Eukaryotic elongation factor 2 kinase (EEF2K, Homo sapiens, UniProt O00418)
MMP1: Interstitial collagenase (MMP1, Homo sapiens, UniProt P03956)
CASP9: Caspase-9 (CASP9, Homo sapiens, UniProt P55211)

COc1ccc(S(=O)(=O)N2CCCCC2)cc1C
inhibition (Corticotropin-releasing factor receptor 1 (CRHR1, Homo sapiens, UniProt P34998); ligand displacement, radioligand; 10 µM): < 30%

N=C(N)c1ccc2cc(OC(=O)c3ccc(N=C(N)N)cc3)ccc2c1
inhibition (Ubiquitin carboxyl-terminal hydrolase 7 (USP7, Homo sapiens, UniProt Q93009); enzyme activity, inhibitor; 10 µM): 0%

C#Cc1n[nH]c2c(-c3cn([C@@H](C)c4ccccc4)c(=O)[nH]c3=O)cc(F)cc12
inhibition (EEF2K; enzyme activity, inhibitor; 0.1 µM): 2.3%

Cn1cc(-c2cc(F)cc(N3CCn4c(cc5c4CCCC5)C3=O)c2CO)cc(Nc2ccc(N3CCN(C4COC4)CC3)cn2)c1=O
inhibition (EEF2K; enzyme activity, inhibitor; 0.1 µM): 4%

c1ccc(C(NCCNC(c2ccccc2)c2ccccc2)c2ccccc2)cc1
inhibition (MMP1; enzyme activity, inhibitor; 10 µM): -10%

Cn1cc(-c2cccc(N3CCc4c(sc5c4CC(C)(C)C5)C3=O)c2CO)cc(Nc2ccncn2)c1=O
inhibition (Hepatocyte growth factor receptor (MET, Homo sapiens, UniProt P08581); enzyme activity, inhibitor; 1 µM): 9%

O=C(Nc1cccnn1)N1CCN([C@@H]2CCOc3cc(C(F)(F)F)ccc32)CC1
inhibition (Alpha-1B adrenergic receptor (ADRA1B, Homo sapiens, UniProt P35368); cell-free assay; 20 µM): 5%

COc1ccc(S(=O)(=O)N(CC(=O)NO)CC(C)C)cc1
inhibition (MMP1; enzyme activity, inhibitor; 1 µM): 26%

CCN(CC)CCCC[C@H](NC(=O)[C@H](CC(C)C)NC(=O)[C@H](C)NC(=O)[C@H](Cc1ccccc1)NC(=O)c1ccc(C(C)(C)C)cc1)C(=O)N[C@@H](CO)C(=O)OC
inhibition (C-C chemokine receptor type 1 (CCR1, Homo sapiens, UniProt P32246); ligand displacement, radioligand; 10 µM): 7%

CN(C)C(=O)COC(=O)Cc1ccc(OC(=O)c2ccc(NC(=N)N)cc2)cc1
inhibition (MMP1; enzyme activity, inhibitor; 10 µM): 3%

COc1cc(Nc2ncc(F)c(Nc3ccc4c(n3)NC(=O)C(C)(C)O4)n2)cc(OC)c1OC
inhibition (Cyclin-dependent kinase-like 1 (CDKL1, Homo sapiens, UniProt Q00532); binding, competition with immobilised ligand; 10 µM): 84%

CCOC(=O)c1ccc(OC(=O)CCCCCNC(=N)N)cc1
inhibition (CASP9; enzyme activity, inhibitor; 10 µM): 7%

C#Cc1n[nH]c2c(-c3cn(C(C)c4ccccn4)c(=O)[nH]c3=O)cc(F)cc12 (stereo not drawn)
inhibition (TGF-beta receptor type-1 (TGFBR1, Homo sapiens, UniProt P36897); enzyme activity, inhibitor; 1 µM): 25.2%

COC(=O)CC[C@H](NC(=O)[C@H](CC(C)C)NC(=O)OCc1ccccc1)C(=O)N[C@@H](Cc1cnc[nH]1)C(=O)N[C@@H](CC(=O)OC)C(=O)CF
inhibition (CASP9; enzyme activity, inhibitor; 0.1 µM): 7%

Cc1ncc(C)n2nc(/C=C/c3nc(N4CCCC4)cc(N4CCOCC4)n3)nc12
inhibition (MMP1; enzyme activity, inhibitor; 10 µM): 7%
